In general, MIC refers to the least concentration at which growth counts as inhibited. What is called IC50 is the concentration needed to halve the response being measured.

Data on 13 compounds can be found in ChEMBL document CHEMBL4316643, “Sesquiterpenes from an Eastern African Medicinal Mushroom Belonging to the Genus Sanghuangporus” (J Nat Prod, 2019).

In one assay the test system is Mucor hiemalis. Kind of assay: Antimicrobial activity against Mucor hiemalis DSM 2656 by serial dilution assay. Type of assay: functional. In a few lines:
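Serial dilution MIC assay in 96-well plates using YM medium for the filamentous fungus; starting concentration 300 μg/mL.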

In another assay the test system is Staphylococcus aureus. Kind of assay: Antimicrobial activity against Staphylococcus aureus DSM 346 by serial dilution assay. Type of assay: functional.
Another assay deals with Micrococcus luteus. Description: Antimicrobial activity against Micrococcus luteus DSM 1790 by serial dilution assay. Type of assay: functional.
The next assay deals with Bacillus subtilis. Description: Antimicrobial activity against Bacillus subtilis DSM 10 by serial dilution assay. Type of assay: functional.
For assay [1], the system named is Mycolicibacterium smegmatis. Kind of assay: Antimicrobial activity against Mycobacterium smegmatis DSM 43524 by serial dilution assay. Type of assay: functional.
The subject of another assay is KB 3-1. Kind of assay: Cytotoxicity in human KB 3.1 cells. Type of assay: functional, cell-based. Put shortly:
(§1)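 In vitro cytotoxicity against mouse fibroblast L929 and HeLa-derived KB-3.1 cells; serial dilutions from a starting concentration of 37 μg/mL; IC50 determined.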

Another assay relates to L929. Kind of assay: Cytotoxicity in mouse L929 cells. Type of assay: functional, cell-based. In a few lines: as §1
The mark [2] stands for this setting: Homo sapiens, KB 3-1, read-out: IC50.
The mark [3] stands for this setting: Mus musculus, L929, read-out: IC50.

In brackets after ≈: the same amount, converted by molar mass. Activity calls are given as the source filed them. The calls are words filed in the database; no cut-off is given here.

On to `C=C1CCCC(C)(C)[C@@H]1CC/C(=C/CO)CO`, for which the MIC against Mucor hiemalis turned out to be 25 µg/mL (≈ 105 µM); with Staphylococcus aureus, 100 µg/mL (≈ 420 µM); with Micrococcus luteus, 100 µg/mL (≈ 420 µM); in the assay with Bacillus subtilis it was 100 µg/mL (≈ 420 µM). Moreover, the MIC entry in assay [1] is “inactive”. Besides, the IC50 turned out to be 79.8 µM in the assay with KB 3-1 (setting [2]) and 118 µM with L929 (setting [3]).
In turn, NYSTATIN had an MIC with Mucor hiemalis of 16.7 µg/mL.
Compound `O=C(O)c1cn(C2CC2)c2cc(N3CCNCC3)c(F)cc2c1=O` [CIPROFLOXACIN] gave an MIC in the assay with Bacillus subtilis of 3.1 µg/mL (≈ 9.36 µM).
In the case of `CC1=CC[C@H]([C@@](C)(O)[C@@H](O)C/C=C(\C)C(=O)O)CC1`, the MIC against Mucor hiemalis worked out at 50 µg/mL (≈ 186 µM). For the same compound, the MIC result (with Staphylococcus aureus; in the assay on Micrococcus luteus; in the assay on Bacillus subtilis; in assay [1]) was “inactive” each time.
With `CC1=CC[C@H]([C@@](C)(O)[C@@H](O)[C@@H](O)/C=C(\C)C(=O)O)CC1`, the MIC result (with Mucor hiemalis; with Staphylococcus aureus; with Micrococcus luteus; with Bacillus subtilis; in assay [1]) was “inactive” in each case.
In turn, `C=C1CCC[C@@](C)(CO)[C@@H]1CCc1ccoc1` returned an MIC against Bacillus subtilis of 75 µg/mL (≈ 320 µM). Also, the values for the IC50 in the assay on KB 3-1 (setting [2]) and with L929 (setting [3]) were 27.8 µM and 59.8 µM, respectively.
In the case of `C=C1CCC[C@@](C)(CO)[C@@H]1CC/C(=C/CO)CO`, in the assay with Mucor hiemalis, the MIC worked out at 50 µg/mL (≈ 197 µM). The MIC result (in the assay with Staphylococcus aureus; with Micrococcus luteus; in the assay on Bacillus subtilis; in assay [1]) was “inactive” in each case. Besides, the IC50 result in the assay with KB 3-1 (kb 3-1) and with L929 (l929) was “Not Active” in each case.
Turning to `C=C([C@H]1CC=C(C)CC1)[C@H](O)[C@@H](O)/C=C(\C)C(=O)O`, the MIC against Mucor hiemalis and in the assay on Staphylococcus aureus was 100 µg/mL (≈ 375 µM) in each case. The MIC result (in the assay with Micrococcus luteus; with Bacillus subtilis; in assay [1]) was “inactive” in each case. In addition, in the assay with KB 3-1 (setting [2]), the IC50 stood at 173 µM.
Turning to `C/C(=C\c1csc(C)n1)[C@@H]1C[C@@H]2O[C@]2(C)CCC[C@H](C)[C@H](O)[C@@H](C)C(=O)C(C)(C)[C@@H](O)CC(=O)O1` [PATUPILONE], the values for the IC50 with KB 3-1 (setting [2]) and with L929 (setting [3]) were 6.5e-05 µM and 0.00275 µM, respectively.
The compound `O=C(O)/C=C/c1ccc(O)cc1` [COUMARIC ACID] yielded an MIC against Mucor hiemalis of 50 µg/mL (≈ 305 µM). The MIC entry (in the assay on Staphylococcus aureus; in the assay with Micrococcus luteus; in the assay on Bacillus subtilis; in assay [1]) was “inactive” in each case. The IC50 entry in the assay on KB 3-1 (kb 3-1) and with L929 (l929) was “Not Active” in each case.
Regarding `CN(C)[C@@H]1C(O)=C(C(N)=O)C(=O)[C@@]2(O)C(O)=C3C(=O)c4c(O)cccc4[C@@](C)(O)[C@H]3[C@H](O)[C@@H]12` [OXYTETRACYCLINE], the MIC with Staphylococcus aureus and with Micrococcus luteus was 0.4 µg/mL (≈ 0.869 µM) each time.
In assay [1], `NC[C@H]1O[C@H](O[C@H]2[C@H](O)[C@@H](O[C@H]3O[C@H](CO)[C@@H](O)[C@H](N)[C@H]3O)[C@H](N)C[C@@H]2N)[C@H](O)[C@@H](O)[C@@H]1O` [KANAMYCIN] registered an MIC of 0.4 µg/mL (≈ 0.826 µM).
On to `C=C1CCC[C@@](C)(C(=O)O)[C@@H]1CCc1ccoc1`, for which the figures for the MIC with Mucor hiemalis and against Bacillus subtilis were 50 µg/mL (≈ 201 µM) and 75 µg/mL (≈ 302 µM), respectively. Besides, the MIC entry (with Staphylococcus aureus; with Micrococcus luteus; in assay [1]) was “inactive” throughout. In addition, the IC50 in the assay on KB 3-1 (setting [2]) was 141 µM; in the assay on L929 (l929), “Not Active”.
